# Assay results as given in ChEMBL document CHEMBL3865807, “Syntheses and photodynamic activity of some glucose-conjugated BODIPY dyes” (Eur J Med Chem, 2016).
# Calls of active or inactive are those of the source. The rule behind the calls is not given here.
# What was measured:
# Bos taurus [1] = species: Bos taurus; test: Binding affinity to calf thymus duplex DNA assessed as decrease in intensities of maximum absorption at 50 uM by spectrophotometric titration analysis
# Bos taurus [2] = species: Bos taurus; test: Binding affinity to calf thymus duplex DNA by UV-visible spectra analysis
# [3] = Cytotoxicity against human A549 cells assessed as decrease in cell viability up to 200 uM after 48 hrs under dark condition by MTT assay; assay type: toxicity, cell-based; conditions: a549, 48 h
# How it was run: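 Dark toxicity: A549 cells treated as in the MTT protocol (1 h compound exposure, serum-free medium, washed) with no light, then assessed at 48 h by MTT (0.5 mg/mL, 6 h, formazan in HCl/SDS, A550).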
# [4] = Photocytotoxicity against human A549 cells assessed as decrease in cell viability preincubated for 1 hr followed by 0.77 mW/cm2 white light irradiation for 80 mins measured after 24 hrs by MTT assay; assay type: functional, cell-based; conditions: A549, light or radiation study
# How it was run: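 IC50 from MTT: A549 cells (1×10^4/well) given graded compound concentrations 1 h in serum-free DMEM (vehicle ≤0.1% DMSO), washed, photo-exposed 80 min at 0.77 mW/cm², regular medium 24 h; MTT 0.5 mg/mL 6 h, A550; viability relative to vehicle control; four replicates, three experiments, mean ± SEM.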
# A549 [5] = test: Induction of morphological changes in human A549 cells assessed as changes in cell outline preincubated for 1 hr followed by 0.77 mW/cm2 white light irradiation for 80 mins measured after 24 hrs by phase contrast microscopy; assay type: functional, cell-based
# How it was run: (§1)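 A549 cells (1×10^5/well) on coverslips given vehicle (0.1% DMSO) or compound (0.625, 1.25, 2.5 µM) for 1 h, then irradiated 80 min (0.77 mW/cm²); kept 24 h in regular medium and examined unstained by phase-contrast microscopy (40× objective); representative fields imaged; experiments done three times.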
# A549 [6] = test: Induction of morphological changes in human A549 cells assessed as irregular disruptions in optical diffraction halo preincubated for 1 hr followed by 0.77 mW/cm2 white light irradiation for 80 mins measured after 24 hrs by phase contrast microscopy; assay type: functional, cell-based; how it was run: as §1
# A549 [7] = test: Induction of morphological changes in human A549 cells assessed as cells with blebbing membranes up to 2.5 uM preincubated for 1 hr followed by 0.77 mW/cm2 white light irradiation for 80 mins measured after 24 hrs by phase contrast microscopy; assay type: functional, cell-based; how it was run: as §1
# A549 [8] = test: Induction of morphological changes in human A549 cells assessed as increase in floating cells without adhering ability up to 2.5 uM preincubated for 1 hr followed by 0.77 mW/cm2 white light irradiation for 80 mins measured after 24 hrs by phase contrast microscopy; assay type: functional, cell-based; how it was run: as §1
# A549 [9] = test: Induction of apoptosis in human A549 cells assessed as increase in caspase 3 activity at 2.5 uM preincubated for 1 hr followed by 0.77 mW/cm2 white light irradiation for 80 mins measured after 16 hrs by colorimetric method relative to control; assay type: functional
# How it was run: (§2)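 A549 cells (1×10^6) given compound 2.5 µM for 1 h, then light 80 min; caspase activities measured at 16 h in whole-cell extracts with kits, colorimetric for caspase-3 and fluorimetric for caspase-8; untreated photo-exposed cells as control; five replicates, mean ± SEM.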
# A549 [10] = test: Induction of apoptosis in human A549 cells assessed as increase in caspase 8 activity at 2.5 uM preincubated for 1 hr followed by 0.77 mW/cm2 white light irradiation for 80 mins measured after 16 hrs by fluorimetric method relative to control; assay type: functional; how it was run: as §2
# A549 [11] = test: Induction of apoptosis in human A549 cells assessed as pro-caspase 3 level at 2.5 uM preincubated for 1 hr followed by 0.77 mW/cm2 white light irradiation for 80 mins measured after 4 hrs by immunoblot analysis relative to control; assay type: functional
# How it was run: (§3)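 Whole-cell extracts from A549 cells (1×10^6) treated with 0 or 2.5 µM compound, photo-exposed 80 min, lysed in Tris pH 7.4/NaCl/EDTA/Triton with protease inhibitors; 30 µg protein on 12% SDS-PAGE, nitrocellulose, milk block, caspase-3 antibody overnight 4 °C, HRP secondary, chemiluminescence; band ratio to normal control (=1) after loading-control normalisation.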
# A549 [12] = test: Induction of apoptosis in human A549 cells assessed as pro-caspase 3 level at 2.5 uM preincubated for 1 hr followed by 0.77 mW/cm2 white light irradiation for 80 mins measured after 16 hrs by immunoblot analysis relative to control; assay type: functional; how it was run: as §3
# [13] = Cell cycle arrest in human A549 cells assessed as accumulation at subG1 phase at 2.5 uM preincubated for 1 hr followed by 0.77 mW/cm2 white light irradiation for 80 mins measured after 24 hrs in presence of 5 mM of NAC by propidium iodide staining based flow cytometry (reference value: 8.2 +/- 1.1%); assay type: functional
# [14] = Drug uptake in endoplasmic reticulum of human A549 cells at 100 nM measured up to 4 hrs by ER-Tracker green staining based confocal microscopy; assay type: ADME, cell-based; conditions: a549, 4 h, 0.1 µM
# How it was run: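 Overnight-seeded A549 cells loaded with dye (100 nM), incubation periods 0.5-4 h tested, then ER-Tracker Green (500 nM) or MitoTracker Green (100 nM) for 30 min at 37 °C; washed, confocal imaging: trackers ex 488/em 500-530 nm, dye ex 543/em 560-640 nm; overlap of images judged.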
# [15] = Toxicity in human A549 cells assessed as alteration in cell morphology at 100 nM measured up to 4 hrs in dark by confocal microscopy; assay type: cell-based; conditions: a549, 4 h, 0.1 µM
# [16] = Photocytotoxicity against human WI38 cells at 50 uM using 0.77 mW/cm2 white light irradiation by MTT assay; assay type: toxicity, cell-based; conditions: wi-38, 50 µM
# [17] = Drug uptake in human A549 cells assessed as mean fluorescence intensity at 2.5 uM after 2 hrs by flow cytometry (reference value: 5.4 +/- 1.5); assay type: ADME, cell-based; conditions: a549, 2 h
# [18] = Drug uptake in human A549 cells assessed as mean fluorescence intensity at 2.5 uM after 8 hrs by flow cytometry (reference value: 5.4 +/- 1.5); assay type: ADME, cell-based; conditions: a549, 8 h
# [19] = Drug uptake in human A549 cells assessed as mean fluorescence intensity at 2.5 uM after 16 hrs by flow cytometry (reference value: 5.4 +/- 1.5); assay type: ADME, cell-based; conditions: a549, 16 h
# [20] = Drug uptake in human A549 cells assessed as mean fluorescence intensity at 2.5 uM after 24 hrs by flow cytometry (reference value: 5.4 +/- 1.5); assay type: ADME, cell-based; conditions: a549, 24 h
# [21] = Drug uptake in human L-132 cells assessed as mean fluorescence intensity at 2.5 uM after 2 hrs by flow cytometry (reference value: 4.6 +/- 1.2); assay type: ADME, cell-based; conditions: l132, 2 h
# [22] = Cytotoxicity against human WI38 cells assessed as reduction in cell viability at 50 uM under dark condition by MTT assay; assay type: toxicity, cell-based; conditions: wi-38, 50 µM
# [23] = Cytotoxicity against human L-132 cells assessed as reduction in cell viability at 50 uM under dark condition by MTT assay; assay type: toxicity, cell-based; conditions: l132, 50 µM
smiles,measurement,setting,value
CCC1=C(C)C2=C(C)c3c(C)c(CC)c(C)n3[B-](F)(F)[N+]2=C1/C=C/c1ccc(O[C@H]2O[C@H](CO)[C@@H](O)[C@H](O)[C@H]2O)cc1,Activity,Bos taurus [1],Active
same,Kb,Bos taurus [2],1.8 ×10⁴ /M
same,Activity,[3],Non-Toxic
same,IC50,[4],2700 nM
same,Activity,A549 [5],Dose-dependent effect
same,Activity,A549 [6],Dose-dependent effect
same,Activity,A549 [7],Active
same,Activity,A549 [8],Active
same,fold change (FC),A549 [9],2.9
same,fold change (FC),A549 [10],6.2
same,fold change (FC),A549 [11],0.8
same,fold change (FC),A549 [12],0.6
same,Activity,[13],46.5%
same,Drug uptake,[14],Active
same,Activity,[15],Non-Toxic
same,Activity,[16],5 to 7%
same,Flu intensity,[17],95.3 to 98.5
same,Flu intensity,[18],49.4 to 58.4
same,Flu intensity,[19],41.6 to 52.5
same,Flu intensity,[20],46.7
same,Flu intensity,[21],63.5
same,Activity,[22],Non-Toxic
same,Activity,[23],Non-Toxic
